Test results reported in ChEMBL document CHEMBL5506039, “Discovery and Optimization of Tambjamines as a Novel Class of Antileishmanial Agents” (J Med Chem, 2024).
Active and inactive are the calls of the source. The rule behind the calls is not given here.

What was measured:
[1] = AUC (0 to infinity) in male ICR-CD1 mouse liver at 40 mg/kg, po administered as single dose and measured upto 72 hrs; assay type: ADME, organism-based; details: in vivo
In short: (§1)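 Oral (intragastric) single dose, formulated in 50% PEG-400:50% sterile water, given to male ICR-CD1 mice (23–28 g), three per time point. Terminal cardiac-puncture blood (heparinized) and liver taken at 0, 0.5, 1, 2, 4, 8, 24, 30, 48, 54 and 72 h. Plasma separated by centrifugation at 4 °C. Samples held at −80 °C before drug quantitation and PK parameter calculation.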

[2] = Metabolic stability in pre-warmed pooled mouse liver microsomes assessed as half life at 1 uM measured upto 60 mins by LC-MS analysis; assay type: ADME, Microsome
In short: (§2)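 Compound at 1 μM final with 0.5 mg/mL pooled human or mouse liver microsomes, 1.3 mM NADP and 3.3 mM MgCl₂ in 100 mM potassium phosphate, pH 7.4. Reaction started with 1 U/mL G6PD at 37 °C with shaking.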

[3] = Mutagenicity in Salmonella typhimurium TA100 assessed as increase in revertant rate upto 10 uM incubated for 96 hrs in presence of S9 fraction by AMES test; assay type: toxicity, subcellular; details: salmonella enterica subsp. enterica serovar typhimurium, s9, 96 h
In short: (§3)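 96-well Ames format: overnight 37 °C cultures of TA98 and TA100 mixed with exposure medium, with or without S9. Compound tested up to 10 μM, plates incubated 96 h at 37 °C and positive wells over background scored visually. Positive controls were 2-aminoanthracene (with S9) and 4-nitroquinoline N-oxide plus 2-nitrofluorene (without S9).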

[4] = Therapeutic index, ratio of EC50 for mouse J774.A1 cells to EC50 for antileishmanial activity against Leishmania mexicana MNYC/BZ/62/M379 amastigotes expressing red-shifted firefly luciferase from integrated ribosomal (28S) RNA locus infected in mouse J774.A1 cells; assay type: toxicity, cell-based; details: read-out: TI
Leishmania mexicana [5] = experiment: Antileishmanial activity against Leishmania mexicana MNYC/BZ/62/M379 amastigotes expressing red-shifted firefly luciferase from integrated ribosomal (28S) RNA locus infected in mouse J774.A1 cells assessed as reduction in parasite survival measured after 96 hrs by luminescence based analysis; assay type: functional, organism-based; details: MNYC/BZ/62/M379, J774.A1, 96 h
In short: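 J774A.1 macrophages infected with stationary-phase luciferase-expressing promastigotes at 10:1 parasites:macrophage, overnight at 37 °C, 5% CO₂. Non-internalized parasites washed off and 1 × 10⁴ cells/well replated in MEM/10% HI-FBS. Compounds in DMSO added as serial 3-fold dilutions (typically 10 μM–1 nM) for 96 h. Luciferase luminescence read; EC50 from log-transformed sigmoidal variable-slope fit. Mean ± SD of ≥2 independent experiments.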

[6] = Extrapolated AUC in male ICR-CD1 mouse liver at 40 mg/kg, po administered as single dose and measured upto 72 hrs; assay type: ADME, organism-based; details: in vivo; in short: as §1
[7] = Mutagenicity in Salmonella typhimurium […] assessed as increase in revertant rate upto 10 uM incubated for 96 hrs in presence of S9 fraction by AMES test; assay type: toxicity, subcellular; details: salmonella enterica subsp. enterica serovar typhimurium, s9, 96 h; in short: as §3
Leishmania mexicana [8] = experiment: Antileishmanial activity against Leishmania mexicana amastigotes expressing red-shifted firefly luciferase from integrated ribosomal (28S) RNA locus infected in female BALB/c mouse assessed as retardation of lesion progression by measuring reduction in footpad lesion at 40 mg/kg/day, po …; assay type: functional, organism-based; details: time 20-29 day
[9] = Cmax in male ICR-CD1 mouse liver at 40 mg/kg, po administered as single dose and measured upto 72 hrs; assay type: ADME, organism-based; details: in vivo; in short: as §1
[10] = Mutagenicity in Salmonella typhimurium […] assessed as increase in revertant rate upto 10 uM incubated for 96 hrs in absence of S9 fraction by AMES test; assay type: toxicity; details: salmonella enterica subsp. enterica serovar typhimurium, s9, 96 h; in short: as §3
[11] = Mutagenicity in Salmonella typhimurium TA100 assessed as increase in revertant rate upto 10 uM incubated for 96 hrs in absence of S9 fraction by AMES test; assay type: toxicity; details: salmonella enterica subsp. enterica serovar typhimurium, s9, 96 h; in short: as §3
[12] = Cytotoxicity against mouse J774.A1 cells assessed as reduction in cell survival measured after 96 hrs by SYBR Green II dye based analysis; assay type: toxicity
In short: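 Uninfected J774A.1 macrophages, 1 × 10⁴ cells/well in DMEM/10% HI-FBS, reattached 3 h, then exposed to compounds for 96 h. DNA content read after lysis with SYBR Green II (1:1000 in 1% Triton/PBS), 1 h dark at room temperature, fluorescence Ex 485/Em 535.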

Leishmania mexicana [13] = experiment: Antileishmanial activity against Leishmania mexicana amastigotes expressing red-shifted firefly luciferase from integrated ribosomal (28S) RNA locus infected in female BALB/c mouse assessed as retardation of lesion progression by measuring reduction in luminescence signal over infected footpad at …; assay type: functional, organism-based; details: dose 40.0 mg/kg/day, route po, time 20-29 day
[14] = Cmax in male ICR-CD1 mouse plasma at 40 mg/kg, po administered as single dose and measured upto 72 hrs; assay type: ADME, organism-based; details: in vivo; in short: as §1
[15] = Metabolic stability in pre-warmed pooled human liver microsomes assessed as half life at 1 uM measured upto 60 mins by LC-MS analysis; assay type: ADME, Microsome; in short: as §2
[16] = Apparent elimination half life in male ICR-CD1 mouse plasma at 40 mg/kg, po administered as single dose and measured upto 72 hrs; assay type: ADME, organism-based; details: in vivo; in short: as §1
[17] = Tmax in male ICR-CD1 mouse liver at 40 mg/kg, po administered as single dose and measured upto 72 hrs; assay type: ADME, organism-based; details: in vivo; in short: as §1
[18] = AUC (0 to last) in male ICR-CD1 mouse plasma at 40 mg/kg, po administered as single dose and measured upto 72 hrs; assay type: ADME, organism-based; details: in vivo; in short: as §1
[19] = Apparent elimination half life in male ICR-CD1 mouse liver at 40 mg/kg, po administered as single dose and measured upto 72 hrs; assay type: ADME, organism-based; details: in vivo; in short: as §1
[20] = Cytotoxicity against mouse J774.A1 cells assessed as cell survival at 0.1 uM measured after 96 hrs by SYBR Green II dye based analysis relative to control; assay type: toxicity; details: read-out: Survival
In short: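 Uninfected J774A.1 mouse macrophages were plated at 1 × 10⁴ cells/well in DMEM with 10% heat-inactivated FBS and left 3 h at 37 °C to reattach. Compounds were added from DMSO, and analogues were screened at 0.1 μM. After 96 h at 37 °C in 5% CO₂, medium was removed. SYBR Green II (1:1000 in 1% Triton/PBS) was added for 1 h in the dark at room temperature, and fluorescence was read at Ex 485/Em 535 as a DNA-content measure of viability.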

[21] = Tmax in male ICR-CD1 mouse plasma at 40 mg/kg, po administered as single dose and measured upto 72 hrs; assay type: ADME, organism-based; details: in vivo; in short: as §1
Leishmania mexicana [22] = experiment: Antileishmanial activity against Leishmania mexicana MNYC/BZ/62/M379 amastigotes expressing red-shifted firefly luciferase from integrated ribosomal (28S) RNA locus infected in mouse J774.A1 cells assessed as parasite survival at 0.1 uM measured after 96 hrs by luminescence based analysis relative to control; assay type: functional; details: MNYC/BZ/62/M379, J774.A1
[23] = Extrapolated AUC in male ICR-CD1 mouse plasma at 40 mg/kg, po administered as single dose and measured upto 72 hrs; assay type: ADME, organism-based; details: in vivo; in short: as §1
[24] = AUC (0 to last) in male ICR-CD1 mouse liver at 40 mg/kg, po administered as single dose and measured upto 72 hrs; assay type: ADME, organism-based; details: in vivo; in short: as §1
Leishmania mexicana [25] = experiment: Antileishmanial activity against Leishmania mexicana MNYC/BZ/62/M379 amastigotes expressing red-shifted firefly luciferase from integrated ribosomal (28S) RNA locus infected in mouse J774.A1 cells assessed as inhibition of parasite growth at 0.1 uM measured after 96 hrs by luminescence based analysis relative to control; assay type: functional; details: MNYC/BZ/62/M379, J774.A1, read-out: INH
HepG2 = experiment: Cytotoxicity against human HepG2 cells assessed as inhibition of cell growth incubated for 48 hrs by MTT assay; assay type: toxicity, cell-based
In short: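 HepG2 cells, 2.5 × 10⁴/well in supplemented complete MEM, settled overnight at 37 °C, 5% CO₂. Compounds given as 11 duplicate 1.6-fold dilutions, 10 to 0.15 μg/mL, for 48 h. MTT added for 1 h in the dark at room temperature, formazan dissolved in acidified isopropanol, absorbance read. Triplicate runs; IC50 by sigmoidal variable-slope regression.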

[26] = AUC (0 to infinity) in male ICR-CD1 mouse plasma at 40 mg/kg, po administered as single dose and measured upto 72 hrs; assay type: ADME, organism-based; details: in vivo; in short: as §1

SMILES: CCc1ccc(C2=N/C(=C\NC3CCCCCC3)C(C)=C2C)[nH]1.Cl
- AUC [1]: 23043 ng·h/mL
- half-life at 1 µM [2]: > 1 h
- Activity [3]: Non-Toxic
- selectivity ratio [4]: 28
- EC50 (Leishmania mexicana [5]): 0.0409 µM
- %AUCextra [6]: 0.262%
- Activity [7]: Non-Toxic
- Activity (Leishmania mexicana [8]): Active
- Cmax [9]: 3667 ng/mL
- Activity [10]: Non-Toxic
- Activity [11]: Non-Toxic
- EC50 at 96 h [12]: 1.14 µM
- Activity (Leishmania mexicana [13]): Active
- Cmax [14]: 35 ng/mL
- half-life at 1 µM [15]: > 1 h
- betat1/2(app) [16]: > 72 h
- Tmax [17]: 2 h
- AUClast [18]: 2421 ng·h/mL
- betat1/2(app) [19]: > 36 h
- viability at 96 h, 0.1 µM [20]: 71.2%
- Tmax [21]: 0 h
- survival at 0.1 µM (Leishmania mexicana [22]): 3.7%
- %AUCextra [23]: 98.8%
- AUClast [24]: 22982 ng·h/mL
- percent inhibition of parasite growth at 0.1 µM (Leishmania mexicana [25]): > 96%
- IC50 (HepG2): 2.99 µM
- AUC [26]: 206250 ng·h/mL
